ABHD4 inh: inhibitors of mouse ABHD4. Q8VD66. purified mABHD4, FP-Rh probe fluorescence polarization. inhibition, % at 8.92 µM. 370,000 tested, 0.54% active;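 active = inhibition exceeding the mean over every tested compound plus 3 SD, cut at about 30% in these data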;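 also: 0% = plate median of compound wells and 100% = S159A mutant with DMSO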
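Assay system: Wild-type mouse ABHD4 protein | Medium: HEPES pH 7.0 buffer, 150 mM NaCl, 0.01% Pluronic F-127 | Incubation: Enzyme–compound pre-incubation 45 min, then probe 60 min, both 25 °C | Technique: Fluorescence polarization with parallel and perpendicular emission, 525/598 nm | Evaluation: % inhibition of FP-Rh probe binding versus controls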
HTRA1 inh: inhibitors of human serine peptidase HTRA1; Q92743; recombinant HTRA1, FP-rhodamine activity-based probe, fluorescence polarization; inhibition, % at 5.96 µM; 340,000 tested, 0.5% active; AID 504803; in the data active = inhibition above about 36%;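 also: 0% = enzyme with DMSO and 100% = wells lacking enzyme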
TCR CD3 inh: inhibitors of human TCR-CD3 interaction | TAMRA-labeled TCR probe fluorescence, biochemical | inhibition, % at 9.4 µM | 360,000 tested, 0.37% active; in the data active = inhibition above about 19%;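 also: recombinant mutant TCR 2C K166C tagged with TAMRA read by polarization; 0% = receptor in buffer alone and 100% = receptor with positive control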
SIAE inh: inhibitors of human sialic acid acetylesterase SIAE. Q9HAT2. SIAE FP-Rh probe binding, fluorescence polarization. inhibition, % at 9.66 µM. 370,000 tested, 0.69% active;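 active = inhibition above a cutoff: mean of compounds within the control limits plus 3 SD of those, cut at about 17% in these data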;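 also: 0% = plate median of compound wells and 100% = probe without SIAE protein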
Target sequence (Q9HAT2 whole entry, looked up): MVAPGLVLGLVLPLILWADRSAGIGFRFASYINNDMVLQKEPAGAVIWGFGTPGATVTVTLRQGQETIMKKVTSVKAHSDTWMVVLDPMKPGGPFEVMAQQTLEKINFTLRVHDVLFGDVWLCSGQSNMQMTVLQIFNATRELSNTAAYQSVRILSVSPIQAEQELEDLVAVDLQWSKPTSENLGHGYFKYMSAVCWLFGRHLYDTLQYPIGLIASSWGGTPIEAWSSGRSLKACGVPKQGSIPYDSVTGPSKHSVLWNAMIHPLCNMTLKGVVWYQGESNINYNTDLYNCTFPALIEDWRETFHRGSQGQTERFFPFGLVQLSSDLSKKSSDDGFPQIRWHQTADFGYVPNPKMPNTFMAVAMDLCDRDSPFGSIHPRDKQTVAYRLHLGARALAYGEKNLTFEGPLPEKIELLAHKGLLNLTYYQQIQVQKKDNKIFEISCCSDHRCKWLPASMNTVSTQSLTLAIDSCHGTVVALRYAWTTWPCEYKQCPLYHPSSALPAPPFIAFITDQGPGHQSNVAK
ARNT-TACC3 inh: ARNT/TACC3 interaction disruption; inhibition, % at 9.99 µM; 390,000 tested, 0.66% active; AlphaScreen His-ARNT PAS-B/GST-TACC3 binding, luminescence; TACC3 fragment carries E629A point mutation; Q9Y6A5;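 active = mean inhibition of replicates at least 50% and at least half of replicates each reaching 50%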;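 also: 0% = complete ARNT plus TACC3 wells and 100% = ARNT alone without TACC3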
ABHD4 confirm: ABHD4 (mouse) inhibition, FP confirmation. shares compounds with ABHD4 inh. purified mABHD4, FP-Rh probe fluorescence polarization. inhibition, % at 8.92 µM. 1,800 tested, 55% active. AID 720658;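 active = mean inhibition across replicates above the hit cutoff set in the primary screen, cut at about 30% in these data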;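 also: 0% = wild-type ABHD4 with DMSO and 100% = catalytically dead S159A mutant with DMSO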
SIAE confirm: human SIAE inhibition, confirmation; SIAE FP-Rh activity-based probe, fluorescence polarization; inhibition, % at 9.66 µM; AID 1117263; shares compounds with SIAE inh; 2,300 tested, 13% active;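 active = mean inhibition of the replicates above the hit cutoff set in the primary screen, cut at about 17% in these data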;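 also: 0% = SIAE with DMSO and probe and 100% = probe without SIAE; inhibitors lower polarization as more probe stays unbound to SIAE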
* = called active by the depositor. Compounds with a hit are over-represented: about 1.8% of the library has one in this group of screens.

`CC1(O)CCC2C3CCC4=CC(=O)CCC4=C3C=CC21C` (stereo unspecified) gave ABHD4 inh -3, HTRA1 inh -4, TCR CD3 inh 5, SIAE inh 19*, ARNT-TACC3 inh -1 and SIAE confirm 0.
For COc1ccc(-c2ccc([C@H]3[C@@H](CO)N4CCCCN(C(=O)Cc5ccccc5)C[C@@H]34)cc2)cc1 the results were ARNT-TACC3 inh 1.
`COC(=O)[C@H]1[C@H](CO)[C@H]2Cn3c(ccc(C4=CCCCC4)c3=O)[C@@H]1N2CC1CC1` gave ARNT-TACC3 inh -3.
`N#CC[N+]1(CCCNP2(=O)C=C(c3ccccc3)OC(c3ccccc3)=C2)CCOCC1` gave ABHD4 inh -1, HTRA1 inh 3, TCR CD3 inh 0, SIAE inh 18* and SIAE confirm -4.
For CCCCn1c(O)c(/C=N/N2CCOCC2)c(=O)[nH]c1=S the results were ABHD4 inh -1, HTRA1 inh -3, TCR CD3 inh 4, SIAE inh 19*, ARNT-TACC3 inh -8 and SIAE confirm 2.
COC(=O)[C@@H]1[C@@H](CO)[C@@H]2Cn3c(ccc(C4=CCCC4)c3=O)[C@H]1N2CC1CCCCC1 was read as ARNT-TACC3 inh 4.
`O=C(Cc1ccccn1)N1CCCCN2[C@H](CO)[C@@H](c3ccc(C#Cc4ccccc4)cc3)[C@@H]2C1` gave ARNT-TACC3 inh -5.
Screening Cc1c(N=Cc2c(O)n(C)c(=O)[nH]c2=O)c(=O)n(-c2ccccc2)n1C returned ABHD4 inh 5, TCR CD3 inh -4 and SIAE inh 0.
O=C1CC(c2cccnc2)=NN1c1ccccc1 was read as ABHD4 inh 4, HTRA1 inh 4, TCR CD3 inh 7, SIAE inh 28*, ARNT-TACC3 inh 4 and SIAE confirm -7.
COc1cc(/C=C/c2nc3ccccc3c(=O)n2-c2ccc(O)cc2)ccc1O was read as ABHD4 inh 39*, HTRA1 inh 0, TCR CD3 inh 3, SIAE inh 8, ARNT-TACC3 inh -2 and ABHD4 confirm 45*.
COc1cccc(C(=O)N2CCC3(CC2)OCCO3)c1 was read as ABHD4 inh -3, HTRA1 inh -1, TCR CD3 inh 6, SIAE inh 4 and ARNT-TACC3 inh -7.
For CCOP(=O)(OCC)C(NC(=O)c1ccccc1C)C(Cl)(Cl)Cl (stereo unspecified) the results were ABHD4 inh -4, HTRA1 inh 6, TCR CD3 inh -1, SIAE inh 19*, ARNT-TACC3 inh 2 and SIAE confirm 2.
Screening COC(=O)[C@H]1[C@H](CO)[C@H]2Cn3c(ccc(-c4ccc(OC)cc4)c3=O)[C@@H]1N2C(=O)c1ccccc1F returned ARNT-TACC3 inh -3.
CCN1/C(=C/C=C/C2=[N+](CC)c3ccccc3C2(C)C)C(C)(C)c2ccccc21 was read as ABHD4 inh active, HTRA1 inh -288, TCR CD3 inh -83, SIAE inh active, ABHD4 confirm active and SIAE confirm active.
For Cc1cccc(-c2nc3ccc(C(=O)N4CCC5(CC4)OCCO5)cc3nc2-c2cccc(C)c2)c1 the results were ABHD4 inh 32*, HTRA1 inh -35, TCR CD3 inh 2, SIAE inh -7, ARNT-TACC3 inh 10 and ABHD4 confirm 48*.
`CCCCCCn1c(O)c(C=Nc2ccccc2N2CCOCC2)c(=O)[nH]c1=S` gave ABHD4 inh -1, TCR CD3 inh 2 and SIAE inh 0.
Screening C/C=C/c1ccc([C@@H]2[C@@H](CO)N3CCCCN(C(=O)Cc4cccnc4)C[C@@H]23)cc1 returned ARNT-TACC3 inh -9.
`Cc1cc(OCC(=O)O)c2c3c(c(=O)oc2c1)CCCC3` gave ABHD4 inh -2, HTRA1 inh 4, TCR CD3 inh 6, SIAE inh 3 and ARNT-TACC3 inh 23.
For CCCCCSc1cc(OC)c(CCN)cc1OC the results were ABHD4 inh 11, HTRA1 inh 6, TCR CD3 inh 6, SIAE inh 19*, ARNT-TACC3 inh 19 and SIAE confirm 2.
Screening COC(=O)[C@H]1[C@H](CO)[C@H]2Cn3c(ccc(-c4ccncc4)c3=O)[C@@H]1N2CCc1ccccc1 returned ARNT-TACC3 inh 20.
For COCOC1CCC2C3CCC4=CC(=O)CCC4=C3C=CC12C (stereo unspecified) the results were ABHD4 inh 26, HTRA1 inh 10, TCR CD3 inh 5, SIAE inh 5 and ARNT-TACC3 inh 0.
Screening Cc1cc(OCC(=O)N2CCC(C(N)=O)CC2)c2c3c(c(=O)oc2c1)CCCC3 returned ABHD4 inh -1, HTRA1 inh -2, TCR CD3 inh -2, SIAE inh 18*, ARNT-TACC3 inh -4 and SIAE confirm 6.
Screening OCC#CC[N+]1(CC#Cc2ccccc2)CCOCC1 returned ABHD4 inh -1, HTRA1 inh 2, TCR CD3 inh 4, SIAE inh 2 and ARNT-TACC3 inh -1.
COC(=O)[C@H]1[C@H](CO)[C@H]2Cn3c(ccc(-c4ccccc4F)c3=O)[C@@H]1N2 was read as ARNT-TACC3 inh 0.
For COc1cc(C(=S)N2CCOCC2)cc(OC)c1OC(=O)Cc1ccccc1 the results were ABHD4 inh -3, HTRA1 inh -7, TCR CD3 inh 7, SIAE inh 19*, ARNT-TACC3 inh -1 and SIAE confirm 5.
`N#Cc1cccc(-c2ccc([C@@H]3[C@@H](CO)N4CCCCN(C(=O)Cc5ccccc5)C[C@@H]34)cc2)c1` gave ARNT-TACC3 inh -5.
Screening O=C(Nc1ccc(Cl)c(Cl)c1)c1ccco1 returned ABHD4 inh -11, HTRA1 inh -13, TCR CD3 inh 6, SIAE inh -6 and ARNT-TACC3 inh -2.

From PubChem BioAssay
